Results gathered from unrelated publications.
FGFR2: Fibroblast growth factor receptor 2 (FGFR2, Homo sapiens, UniProt P21802)
FGFR2 N549H: Fibroblast growth factor receptor 2 (FGFR2, Homo sapiens, UniProt P21802, N549H)

| SMILES | target | effect on | mode | method | tested at | inhibition |
| --- | --- | --- | --- | --- | --- | --- |
| CC/C(=N\NC(=O)NCc1cccc(O)c1)c1ccc(O)c(C)c1O | FGFR2 | enzyme activity | inhibitor |  | 0.1 µM | 7.7% |
| CN(C)C1CCN(CC#Cc2nn(C3CCCC3)c3nc(NCc4ccccc4)ncc23)C1 (stereo not drawn) | FGFR2 | enzyme activity | inhibitor | FRET | 10 µM | 46% |
| CNC(=O)c1cc(Oc2ccc(NC(=O)Nc3ccc(Cl)c(C(F)(F)F)c3)cc2)ccn1 | FGFR2 N549H | cell-free assay |  |  | 10 µM | 100% |
| O=C(CSc1nc2nccnc2c(=O)n1CCc1ccccc1)Nc1nccs1 | FGFR2 | enzyme activity | inhibitor |  | 10 µM | 3% |
| CNc1cccc2cc(C(=O)Nc3ccc(C(=O)O)cc3)c(=O)[nH]c12 | FGFR2 N549H | enzyme activity | inhibitor |  | 10 µM | 2.8% |
| CS(=O)(=O)Nc1cccc(-c2csc(NC(=O)CSc3nc4nccnc4c(=O)n3CCc3ccccc3)n2)c1 | FGFR2 | enzyme activity | inhibitor |  | 10 µM | -2% |
| CCCS(=O)(=O)Nc1ccc(F)c(C(=O)c2c[nH]c3ncc(-c4ccc(Cl)cc4)cc23)c1F | FGFR2 | enzyme activity | inhibitor |  | 1 µM | < 10% |
| Cc1ccc(Nc2nccc(N(C)c3ccc4c(C)n(C)nc4c3)n2)cc1S(N)(=O)=O | FGFR2 N549H | cell-free assay |  |  | 10 µM | 96% |
| COc1cc2ncnc(Nc3ccc(Oc4ccccc4)c(C)c3C)c2cc1OC | FGFR2 | enzyme activity | inhibitor |  | 1 µM | 3% |
| CNC(=O)c1cc2c(Oc3ccc(NC(=O)C4(C(=O)Nc5ccc(F)cc5)CC4)cc3)ccnc2cc1OC | FGFR2 N549H | enzyme activity | inhibitor | radiometric | 1 µM | 95% |
| COc1cc2nccc(Oc3ccc(NC(=O)c4c5n(n(-c6ccc(F)cc6)c4=O)CCCC5)cc3)c2cc1OC | FGFR2 | enzyme activity | inhibitor |  | 0.1 µM | 0% |
| CCN(CC)CCNC(=O)c1c(C)[nH]c(/C=C2\C(=O)Nc3ccc(F)cc32)c1C | FGFR2 N549H | cell-free assay |  |  | 10 µM | 95% |
| CSc1nc(C)c(-c2ccnc(Nc3ccc(N4CCOCC4)cc3)c2)[nH]1 | FGFR2 | cell-free assay | inhibitor |  | 10 µM | 44.9% |
| C=CC(=O)Nc1cc(Nc2nccc(Nc3cc(Cl)c(F)cc3C(C)(C)O)n2)c(OC)cc1N1CC[C@@H](N(C)C)C1 | FGFR2 | enzyme activity | inhibitor |  | 1 µM | 10% |
| COc1cc2ncnc(Nc3ccc(Oc4ccccc4)cc3C)c2cc1OC | FGFR2 | enzyme activity | inhibitor |  | 1 µM | 8% |
